The record followed here is ChEMBL document CHEMBL4145631, “Riluzole-Triazole Hybrids as Novel Chemical Probes for Neuroprotection in Amyotrophic Lateral Sclerosis” (ACS Med Chem Lett, 2018).

Each structure is given as a SMILES string. Calls of active or inactive are those of the source. The rule behind the calls is not given here.

Experiment [1] is filed under the species Mus musculus. As to the kind of experiment: Neuroprotective activity against kainate-induced cell death in mouse primary motor neurons by caspase activation method. It counts as functional.
For experiment [2], the system named is Cortical neurone. As to the kind of experiment: Neuroprotective activity against kainate-induced cell death in mouse primary cortical neurons by caspase activation method. It counts as functional, cell-based.
Experiment [3] relates to Cortical neurone. The experiment can be described thus: Neuroprotective activity against kainate-induced cell damage in mouse primary cortical neurons assessed as reversal of kainate-induced reduction in calcium flux by fura-2-AM dye based fluorescence assay. Type of experiment: functional. In outline: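 Mouse primary cortical neurons loaded with fura-2AM for 45 min, washed, then depolarized with 10 mM KCl to drive Ca2+ entry through voltage-gated calcium channels. Flux read on a plate-based system.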
On the technique in general: Calcium flux is commonly read through the fluorescence of an indicator in the cells.

Experiment [4] relates to Cortical neurone. As to the kind of experiment: Neuroprotective activity against kainate-induced cell death in mouse primary cortical neurons by MTT assay. Type of experiment: functional, cell-based. (Tetrazolium dyes change colour on reduction, which living cells bring about.)
For experiment [5], the system named is Cortical neurone. The experiment can be described thus: Neuroprotective activity against kainate-induced cell damage in mouse primary cortical neurons assessed as reduction in kainate-induced neurofilament loss by measuring increase in MAPK level at 1 uM pretreated followed by kainate challenge measured after 18 hrs by fluorescence assay. The note with it: in the assay text read “MAP2” for “MAPK”. It counts as functional, cell-based. In outline: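 Mouse primary cortical neurons cultured as previously described; dendritic processes stained with anti-MAP2 antibody. Cell-profile perimeter measured by image analysis, each condition normalized to kainate-only.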

In experiment [6] the test system is Cortical neurone. As to the kind of experiment: Neuroprotective activity against kainate-induced cell death in mouse primary cortical neurons by cell counting method. Type of experiment: functional, cell-based.
The species named for experiment [7] is Mus musculus. The experiment can be described thus: Neuroprotective activity against kainate-induced cell death in mouse primary motor neurons by MTT assay. It counts as functional.
The species named for experiment [8] is Mus musculus. The experiment can be described thus: Neuroprotective activity against kainate-induced cell death in mouse primary motor neurons by cell counting method. It counts as functional.

With `Cc1ccc(-c2cn(CCn3c(=N)sc4cc(OC(F)(F)F)ccc43)nn2)cc1`, the outcome in the experiment filed under Mus musculus [1], in the experiment with Cortical neurone [2], in the experiment on Cortical neurone [4], with Cortical neurone [5], with Cortical neurone [6] and in the experiment listed under Mus musculus [7] was inactive. Further, the result in the experiment filed under Mus musculus [8] was inactive. Besides, the outcome in the experiment with Cortical neurone [3] was Active.

As for `CN(C)c1ccc(-c2cn(CCn3c(=N)sc4cc(OC(F)(F)F)ccc43)nn2)cc1`, the outcome in the experiment filed under Mus musculus [1], with Cortical neurone [2], with Cortical neurone [4], in the experiment on Cortical neurone [5], in the experiment with Cortical neurone [6] and in the experiment listed under Mus musculus [7] was inactive. Also, the outcome in the experiment listed under Mus musculus [8] was inactive. Further, in the experiment on Cortical neurone [3], the outcome was Active.

With `N=c1sc2cc(OC(F)(F)F)ccc2n1CCn1cc(C2CCCCC2)nn1`, the result in the experiment listed under Mus musculus [1], in the experiment with Cortical neurone [2], in the experiment on Cortical neurone [4], in the experiment with Cortical neurone [5], with Cortical neurone [6] and in the experiment listed under Mus musculus [7] was inactive. For the same molecule, in the experiment filed under Mus musculus [8], the result was inactive. In addition, the result with Cortical neurone [3] was Active.

`N=c1sc2cc(OC(F)(F)F)ccc2n1CCn1cc(-c2ccsc2)nn1`: the outcome in the experiment filed under Mus musculus [1], with Cortical neurone [2], in the experiment on Cortical neurone [4], in the experiment on Cortical neurone [5], with Cortical neurone [6] and in the experiment filed under Mus musculus [7] was inactive. The outcome in the experiment filed under Mus musculus [8] was inactive. Besides, the outcome with Cortical neurone [3] was Active.

Regarding `CC(C)CCc1cn(CCn2c(=N)sc3cc(OC(F)(F)F)ccc32)nn1`, the outcome in the experiment listed under Mus musculus [1], in the experiment with Cortical neurone [2], in the experiment with Cortical neurone [4], in the experiment on Cortical neurone [5], in the experiment with Cortical neurone [6] and in the experiment filed under Mus musculus [7] was inactive. Besides, the result in the experiment listed under Mus musculus [8] was inactive. Also, the result in the experiment with Cortical neurone [3] was Active.

As for `N=c1sc2cc(OC(F)(F)F)ccc2n1CCn1cc(-c2ccc(F)c(F)c2)nn1`, the result in the experiment filed under Mus musculus [1], with Cortical neurone [2], in the experiment on Cortical neurone [4], with Cortical neurone [5], with Cortical neurone [6] and in the experiment listed under Mus musculus [7] was inactive. Moreover, the outcome in the experiment listed under Mus musculus [8] was inactive. Also, the result in the experiment with Cortical neurone [3] was Active.

As for `N=c1sc2cc(OC(F)(F)F)ccc2n1CCn1cc(-c2cccc(F)c2)nn1`, the result in the experiment listed under Mus musculus [1], with Cortical neurone [2], in the experiment on Cortical neurone [4], in the experiment with Cortical neurone [5], with Cortical neurone [6] and in the experiment filed under Mus musculus [7] was inactive. Moreover, the result in the experiment filed under Mus musculus [8] was inactive. In the experiment on Cortical neurone [3], the outcome was Active.

For the molecule `N=c1sc2cc(OC(F)(F)F)ccc2n1CCn1cc(-c2cccc(C(F)(F)F)c2)nn1`, the result in the experiment filed under Mus musculus [1], in the experiment on Cortical neurone [2], in the experiment on Cortical neurone [4], in the experiment with Cortical neurone [5], in the experiment with Cortical neurone [6] and in the experiment listed under Mus musculus [7] was inactive. Moreover, the result in the experiment listed under Mus musculus [8] was inactive. Besides, in the experiment with Cortical neurone [3], the result was Active.

In the case of `Cc1cccc(-c2cn(CCn3c(=N)sc4cc(OC(F)(F)F)ccc43)nn2)c1`, the result in the experiment filed under Mus musculus [1], in the experiment with Cortical neurone [2], in the experiment on Cortical neurone [4], in the experiment on Cortical neurone [5], with Cortical neurone [6] and in the experiment filed under Mus musculus [7] was inactive. In the experiment filed under Mus musculus [8], the result was inactive. For the same molecule, the outcome with Cortical neurone [3] was Active.

Take `N=c1sc2cc(OC(F)(F)F)ccc2n1CCn1cc(-c2ccc([N+](=O)[O-])cc2)nn1`: the result in the experiment filed under Mus musculus [1], with Cortical neurone [2], in the experiment on Cortical neurone [4], with Cortical neurone [5], in the experiment on Cortical neurone [6] and in the experiment filed under Mus musculus [7] was inactive. Also, the outcome in the experiment filed under Mus musculus [8] was inactive. For the same molecule, in the experiment with Cortical neurone [3], the result was Active.

As to `N=c1sc2cc(OC(F)(F)F)ccc2n1CCn1cc(Cc2ccccc2)nn1`, the result in the experiment filed under Mus musculus [1], in the experiment with Cortical neurone [2], with Cortical neurone [4], in the experiment with Cortical neurone [5], with Cortical neurone [6] and in the experiment filed under Mus musculus [7] was inactive. Also, the result in the experiment listed under Mus musculus [8] was inactive. Further, in the experiment with Cortical neurone [3], the result was Active.

For `CCCCCc1ccc(-c2cn(CCn3c(=N)sc4cc(OC(F)(F)F)ccc43)nn2)cc1`, the outcome in the experiment filed under Mus musculus [1], with Cortical neurone [2], in the experiment on Cortical neurone [4], in the experiment with Cortical neurone [5], in the experiment on Cortical neurone [6] and in the experiment filed under Mus musculus [7] was inactive. In addition, the result in the experiment filed under Mus musculus [8] was inactive. In the experiment with Cortical neurone [3], the result was Active.

On to `CCCc1cn(CCn2c(=N)sc3cc(OC(F)(F)F)ccc32)nn1`, for which the result in the experiment filed under Mus musculus [1], with Cortical neurone [2], in the experiment on Cortical neurone [4], with Cortical neurone [5], in the experiment on Cortical neurone [6] and in the experiment filed under Mus musculus [7] was inactive. Moreover, the outcome in the experiment filed under Mus musculus [8] was inactive. Further, in the experiment on Cortical neurone [3], the result was Active.

For `CCOC(=O)c1cn(CCn2c(=N)sc3cc(OC(F)(F)F)ccc32)nn1`, the outcome in the experiment listed under Mus musculus [1], with Cortical neurone [2], with Cortical neurone [4], in the experiment on Cortical neurone [5], with Cortical neurone [6] and in the experiment listed under Mus musculus [7] was inactive. The result in the experiment filed under Mus musculus [8] was inactive. The outcome in the experiment with Cortical neurone [3] was Active.

With `N=c1sc2cc(OC(F)(F)F)ccc2n1CCn1cc(-c2ccccc2N)nn1`, the outcome in the experiment filed under Mus musculus [1], in the experiment with Cortical neurone [2], in the experiment with Cortical neurone [4], in the experiment with Cortical neurone [6], in the experiment listed under Mus musculus [7] and in the experiment filed under Mus musculus [8] was inactive. The result with Cortical neurone [3] and in the experiment on Cortical neurone [5] was Active.

`N=c1sc2cc(OC(F)(F)F)ccc2n1CCn1cc(-c2cccs2)nn1`: the outcome in the experiment filed under Mus musculus [1], in the experiment with Cortical neurone [2], with Cortical neurone [4], with Cortical neurone [6], in the experiment filed under Mus musculus [7] and in the experiment filed under Mus musculus [8] was inactive. Also, the outcome in the experiment on Cortical neurone [3] and with Cortical neurone [5] was Active.

In the case of `N=c1sc2cc(OC(F)(F)F)ccc2n1CCn1cc(-c2cccc(Cl)c2)nn1`, the result in the experiment filed under Mus musculus [1], with Cortical neurone [2], with Cortical neurone [4], with Cortical neurone [5], in the experiment on Cortical neurone [6] and in the experiment filed under Mus musculus [7] was inactive. The outcome in the experiment listed under Mus musculus [8] was inactive. In addition, the outcome with Cortical neurone [3] was Active.

Consider `CCCCCCc1ccc(-c2cn(CCn3c(=N)sc4cc(OC(F)(F)F)ccc43)nn2)cc1`, for which the outcome in the experiment filed under Mus musculus [1], with Cortical neurone [2], with Cortical neurone [4], in the experiment with Cortical neurone [5], with Cortical neurone [6] and in the experiment filed under Mus musculus [7] was inactive. Also, the result in the experiment listed under Mus musculus [8] was inactive. In addition, the result in the experiment on Cortical neurone [3] was Active.

As to `N=c1sc2cc(OC(F)(F)F)ccc2n1CCn1cc(-c2ccc(F)cc2)nn1`, the outcome in the experiment filed under Mus musculus [1], in the experiment with Cortical neurone [2], in the experiment on Cortical neurone [4], in the experiment on Cortical neurone [5], with Cortical neurone [6] and in the experiment listed under Mus musculus [7] was inactive. For the same molecule, in the experiment filed under Mus musculus [8], the outcome was inactive. Also, the result in the experiment on Cortical neurone [3] was Active.

As to `CC(C)(C)c1ccc(-c2cn(CCn3c(=N)sc4cc(OC(F)(F)F)ccc43)nn2)cc1`, the result in the experiment filed under Mus musculus [1], in the experiment on Cortical neurone [2], in the experiment on Cortical neurone [4], in the experiment on Cortical neurone [5], in the experiment on Cortical neurone [6] and in the experiment filed under Mus musculus [7] was inactive. The result in the experiment listed under Mus musculus [8] was inactive. In the experiment with Cortical neurone [3], the outcome was Active.

`COc1cccc(-c2cn(CCn3c(=N)sc4cc(OC(F)(F)F)ccc43)nn2)c1`: the result in the experiment filed under Mus musculus [1], in the experiment on Cortical neurone [2], with Cortical neurone [4], in the experiment on Cortical neurone [5], in the experiment with Cortical neurone [6] and in the experiment listed under Mus musculus [7] was inactive. The outcome in the experiment listed under Mus musculus [8] was inactive. Besides, the outcome with Cortical neurone [3] was Active.
